# Test results as given in ChEMBL document CHEMBL1938247, “Synthesis and evaluation of inhibitors of bacterial drug efflux pumps of the major facilitator superfamily” (2011).
# Activity calls are given as the source filed them. The calls are words filed in the database; no cut-off is given here. Where a SMILES comes first, the peptide text is derived from it. [ ]: non-standard residue; d: D form. The star is where a group is joined. ξ: configuration not given here. ξhPhe = NC(CCc1ccccc1)C(=O)O; βNA = c1ccc2cc(N*)ccc2c1
# Legend:
# Streptomyces coelicolor [1] = assay: Potentiation of chloramphenicol-induced antibacterial activity against Streptomyces coelicolor at 25 ug/mL after 48 hrs relative to control; format: functional
# Summary of the method: (§1)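 1 μL of a 10⁸ cfu/μL spore stock patched per plate; incubated at 30 °C. Strains: wild-type S. coelicolor, or PCR-targeted null mutants lacking cmlR1, cmlR2 or both. Reference efflux inhibitor MC-207,110 (Phe-Arg-β-naphthylamide) tested at the same 25 μg/mL.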
# Streptomyces coelicolor [2] = assay: Antibacterial activity against Streptomyces coelicolor at 25 ug/mL after 48 hrs; format: functional, organism-based
# Summary of the method: (§2)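 Strains: wild-type S. coelicolor, or PCR-targeted null mutants lacking cmlR1, cmlR2 or both. Inhibitors HPLC-purified before testing; inhibitor alone at 25 μg/mL also checked for intrinsic toxicity.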
# Streptomyces coelicolor [3] = assay: Antibacterial activity against Streptomyces coelicolor after 48 hrs; format: functional
# Streptomyces coelicolor [4] = assay: Potentiation of chloramphenicol-induced antibacterial activity against cmlR1-deficient Streptomyces coelicolor at 25 ug/mL after 48 hrs relative to control; format: functional; summary of the method: as §1
# Streptomyces coelicolor [5] = assay: Potentiation of chloramphenicol-induced antibacterial activity against cmlR2-deficient Streptomyces coelicolor at 25 ug/mL after 48 hrs relative to control; format: functional; summary of the method: as §1
# Streptomyces coelicolor [6] = assay: Potentiation of chloramphenicol-induced antibacterial activity against cmlR1 and cmlR2-deficient Streptomyces coelicolor at 25 ug/mL after 48 hrs relative to control; format: functional; summary of the method: as §1
# Streptomyces coelicolor [7] = assay: Inhibition of cmlR1 overexpressed in Streptomyces coelicolor assessed as potentiation of chloramphenicol-induced antibacterial activity measuring reduction in MIC of chloramphenicol at 25 ug/mL after 48 hrs relative to control
# Summary of the method: (§3)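 The cmlR1/cmlR2 double-null S. coelicolor strain was engineered to over-express cmlR1 or cmlR2 from a strong constitutive promoter. Spores (1 μL of a 10⁸ cfu/μL stock) were patched on Difco nutrient agar with 25 μg/mL inhibitor and varying chloramphenicol, then incubated at 30 °C. The chloramphenicol MIC (μg/mL) was read, and fold-potentiation was taken relative to the MIC without inhibitor.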
# Streptomyces coelicolor [8] = assay: Inhibition of cmlR2 overexpressed in Streptomyces coelicolor assessed as potentiation of chloramphenicol-induced antibacterial activity measuring reduction in MIC of chloramphenicol at 25 ug/mL after 48 hrs relative to control; summary of the method: as §3
# Streptomyces coelicolor [9] = assay: Antibacterial activity against cmlR1-deficient Streptomyces coelicolor at 25 ug/mL after 48 hrs; format: functional, organism-based; summary of the method: as §2
# Streptomyces coelicolor [10] = assay: Antibacterial activity against cmlR2-deficient Streptomyces coelicolor at 25 ug/mL after 48 hrs; format: functional, organism-based; summary of the method: as §2
# Streptomyces coelicolor [11] = assay: Antibacterial activity against cmlR1 and cmlR2-deficient Streptomyces coelicolor at 25 ug/mL after 48 hrs; format: functional, organism-based; summary of the method: as §2
# Streptomyces coelicolor [12] = assay: Antibacterial activity against Streptomyces coelicolor overexpressing cmlR1 at 25 ug/mL after 48 hrs; format: functional, organism-based
# Summary of the method: (§4)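 Host strains were the cmlR1/cmlR2 double-null S. coelicolor carrying cmlR1 or cmlR2 under a strong constitutive promoter, selected for hygromycin resistance. Growth was checked on Difco nutrient agar containing 25 μg/mL test compound alone, with plates kept at 30 °C.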
# Streptomyces coelicolor [13] = assay: Antibacterial activity against Streptomyces coelicolor overexpressing cmlR2 at 25 ug/mL after 48 hrs; format: functional, organism-based; summary of the method: as §4
# Streptomyces coelicolor [14] = assay: Potentiation of chloramphenicol-induced antibacterial activity against Streptomyces coelicolor at 25 ug/mL after 48 hrs relative to MC-207,110; format: functional; summary of the method: as §1
SMILES,Activity (Streptomyces coelicolor [1]),Activity (Streptomyces coelicolor [2]),MIC (Streptomyces coelicolor [3]) [µg/mL],also measured
NCCC[C@@H](N)C(=O)NC(CCc1ccccc1)C(=O)NCc1ccccc1 (stereo partly drawn),Active,inactive,–,–
NCCC[C@H](N)C(=O)N[C@@H](CCc1ccccc1)C(=O)Nc1ccc2ccccc2c1,–,inactive,11,fold change (FC) (Streptomyces coelicolor [1]): 5.9
NCC(=O)NC(CCc1ccccc1)C(=O)Nc1ccc2ccccc2c1 (stereo not drawn) (H-Gly-[ξhPhe]-βNA),Active,inactive,–,–
NCCC[C@@H](N)C(=O)NC(C(=O)Nc1ccc2ccccc2c1)c1ccccc1 (stereo partly drawn),Active,inactive,–,–
NCCC[C@H](N)C(=O)NC(CCc1ccccc1)C(=O)Nc1cnc2ccccc2c1 (mixture of isomers),–,inactive,> 40,–
NCCC(=O)NC(CCc1ccccc1)C(=O)Nc1ccc2ccccc2c1 (stereo not drawn),Active,inactive,–,–
NCCC[C@@H](N)C(=O)NC(C(=O)Nc1ccc2ccccc2c1)c1ccco1 (stereo partly drawn),–,inactive,–,–
CC(C)(C)NC(=O)C(CCc1ccccc1)NC(=O)[C@H](N)CCCN (stereo partly drawn),inactive,inactive,–,–
NCCC[C@@H](N)C(=O)NC(CCc1ccccc1)C(=O)Nc1cnc2ccccc2c1 (mixture of isomers),–,inactive,> 40,–
CN(C(=O)[C@H](N)CCCN)C(CCc1ccccc1)C(=O)Nc1ccc2ccccc2c1 (stereo partly drawn),Active,inactive,–,–
NCCC[C@H](N)C(=O)NC(CCc1ccccc1)C(=O)Nc1ccc2ccccc2c1 (mixture of isomers),–,inactive,10,fold change (FC) (Streptomyces coelicolor [1]): 6.5
NCCC[C@H](N)C(=O)N[C@H](CCc1ccccc1)C(=O)Nc1ccc2ccccc2c1,–,inactive,9,fold change (FC) (Streptomyces coelicolor [1]): 7.2; fold change (FC) (Streptomyces coelicolor [4]): 3.3; fold change (FC) (Streptomyces coelicolor [5]): 2.4; fold change (FC) (Streptomyces coelicolor [6]): 1.8; fold change (FC) (Streptomyces coelicolor [7]): 3.5; fold change (FC) (Streptomyces coelicolor [8]): 7.3; Activity (Streptomyces coelicolor [9]): inactive; Activity (Streptomyces coelicolor [10]): inactive; Activity (Streptomyces coelicolor [11]): inactive; Activity (Streptomyces coelicolor [12]): inactive; Activity (Streptomyces coelicolor [13]): inactive; fold change (FC) (Streptomyces coelicolor [14]): 3
N=C(N)NCCC[C@H](NC(=O)[C@@H](N)Cc1ccccc1)C(=O)Nc1ccc2ccccc2c1 [PABETAN] (H-Phe-Arg-βNA),–,inactive,25,fold change (FC) (Streptomyces coelicolor [1]): 2.6
NCCC[C@@H](N)C(=O)NC(CCc1ccccc1)C(=O)NC1CCCCC1 (stereo partly drawn),inactive,inactive,–,–
NCCC[C@@H](N)C(=O)NC(CCc1ccccc1)C(=O)Nc1ccc2ccccc2c1 (mixture of isomers),–,inactive,10,fold change (FC) (Streptomyces coelicolor [1]): 6.5
CC(C)C(NC(=O)[C@H](N)CCCN)C(=O)Nc1ccc2ccccc2c1 (stereo partly drawn),Active,inactive,–,–
NCCCCCC(=O)NC(CCc1ccccc1)C(=O)Nc1ccc2ccccc2c1 (stereo not drawn),Active,inactive,–,–
NCCC[C@@H](N)C(=O)NC(C(=O)Nc1ccc2ccccc2c1)c1ccc([N+](=O)[O-])cc1 (stereo partly drawn),Active,inactive,–,–
COc1ccc(C(NC(=O)[C@H](N)CCCN)C(=O)Nc2ccc3ccccc3c2)cc1 (stereo partly drawn),Active,inactive,–,–
NCCCCC(=O)NC(CCc1ccccc1)C(=O)Nc1ccc2ccccc2c1 (stereo not drawn),Active,inactive,–,–
NCCC[C@@H](N)C(=O)OC(CCc1ccccc1)C(=O)Nc1ccc2ccccc2c1 (stereo partly drawn),–,inactive,–,–
CCCCNC(=O)C(CCc1ccccc1)NC(=O)[C@H](N)CCCN (stereo partly drawn),inactive,inactive,–,–
